The source made the active and inactive calls. The rule behind the calls is not given here. Bounds are passed on as bounds.

Here are results for five molecules from ChEMBL document CHEMBL3739352, “Anticonvulsant activity, crystal structures, and preliminary safety evaluation of N-trans-cinnamoyl derivatives of selected (un)modified aminoalkanols” (Eur J Med Chem, 2016).

The nature of data set [1]: Hepatotoxicity against human HepG2 cells assessed as cell viability at 50 uM after 24 hrs by MTT assay relative to control. In general terms: Formazan colour is commonly taken as a measure of viable cells.
Data set [2] is described as follows: Protection index, ratio of TD50 for neurotoxicity in ip dosed albino Carworth Farms No.1 mouse to ED50 for anticonvulsant activity in ip dosed albino Carworth Farms No.1 mouse assessed as protection against maximal electroshock-induced seizures. It counts as toxicity, organism-based. As to conditions: in vivo, read-out: Ratio TD50/ED50. A digest of the protocol: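 Graded i.p. doses in 0.5% methylcellulose were given to albino Carworth Farms No.1 mice. ED50 was determined in MES, scPTZ or 6-Hz (32 mA) tests, and TD50 by rotarod. PI was calculated as TD50/ED50.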
(The maximal electroshock test induces tonic seizures with an electrical stimulus.)

Data set [3] concerns Rattus norvegicus. The data set is described as follows: Anticonvulsant activity in Sprague-Dawley rat assessed as protection against maximal electroshock-induced seizures at 30 mg/kg, po after 1 hr. It counts as functional, organism-based. The procedure, abridged: (§1)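 Sprague-Dawley rats were given 30 mg/kg p.o. in 0.5% methylcellulose. Maximal electroshock was applied at 0.25, 0.5, 1.0, 2.0 and 4 h after dosing. Results are reported as number of rats protected / number tested.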

Data set [4] is described as follows: Neurotoxicity in po dosed Sprague-Dawley rat after 0.5 hrs by rotarod test. It is filed as toxicity, organism-based. To be noted: in vivo.
A short description of data set [5]: Protection index, ratio of TD50 for neurotoxicity in po dosed Sprague-Dawley rat to ED50 for anticonvulsant activity in po dosed Sprague-Dawley rat assessed as maximal electroshock-induced seizures. It is filed as toxicity, organism-based. As to conditions: in vivo.
Data set [6] concerns Mus musculus. The data set is described as follows: Anticonvulsant activity in albino Carworth Farms No.1 mouse assessed as protection against 6-Hz electroshock-induced seizures at 100 mg/kg, ip after 1 hr. It counts as functional, organism-based. The procedure, abridged: (§2)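 Carworth Farms No.1 albino mice were dosed i.p. at 100 mg/kg (0.5% methylcellulose solution or suspension). 6-Hz seizures were induced at 32 mA at 0.25, 0.5, 1.0, 2.0 and 4 h after injection. Results are given as animals protected / animals tested.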

Data set [7] deals with Mus musculus. Put plainly: Anticonvulsant activity in ip dosed albino Carworth Farms No.1 mouse assessed as protection against maximal electroshock-induced seizures after 0.25 hrs. It is filed as functional. To be noted: Carworth Farms No.1, ip. The procedure, abridged: (§3)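 Quantitative i.p. evaluation in Carworth Farms No.1 albino mice, with graded doses in 0.5% methylcellulose. MES, scPTZ or 6-Hz (32 mA) seizure tests were run at 0.25 h.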

Data set [8] is described as follows: Hepatotoxicity against human HepG2 cells assessed as cell viability at 10 uM after 24 hrs by MTT assay relative to control. It is filed as toxicity, cell-based. To be noted: read-out: Activity. A digest of the protocol:
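HepG2 cells (EMEM, 10% FBS, 37 °C, 5% CO₂) were seeded at 1 × 10⁴ per well and cultured overnight. They were then exposed to increasing compound concentrations for 24 h. MTT reagent was added for 3 h and formazan crystals dissolved before reading. Data are mean ± SD of at least three independent experiments, relative to untreated control.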

Data set [9] can be described thus: Protection index, ratio of TD50 for neurotoxicity in ip dosed albino Carworth Farms No.1 mouse to ED50 for anticonvulsant activity in ip dosed albino Carworth Farms No.1 mouse assessed as protection against subcutaneous dosed pentetrazol-induced seizures. It is filed as toxicity, organism-based. As to conditions: in vivo, intraperitoneal, read-out: Ratio TD50/ED50. The procedure, abridged:
(§4)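 Graded i.p. doses in 0.5% methylcellulose were given to albino Carworth Farms No.1 mice. ED50 was determined in MES, scPTZ or 6-Hz (32 mA) tests, and TD50 by rotarod. Both were reported with 95% confidence intervals. PI was calculated as TD50/ED50.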

The subject of data set [10] is Mus musculus. The data set is described as follows: Anticonvulsant activity in albino Carworth Farms No.1 mouse assessed as protection against 6-Hz electroshock-induced seizures at 100 mg/kg, ip after 0.25 hrs. It counts as functional, organism-based. A digest of the protocol: as §2
For data set [11], the system named is Mus musculus. Put plainly: Anticonvulsant activity in albino Carworth Farms No.1 mouse assessed as protection against 6-Hz electroshock-induced seizures at 100 mg/kg, ip after 2 hrs. It counts as functional, organism-based. A digest of the protocol: as §2
The nature of data set [12]: in vitro. To be noted: human, HepG2 cells.
Data set [13] deals with Mus musculus. The data set is described as follows: Anticonvulsant activity in albino Carworth Farms No.1 mouse assessed as protection against 6-Hz electroshock-induced seizures at 100 mg/kg, ip after 0.5 hrs. It is filed as functional, organism-based. A digest of the protocol:
as §2

The nature of data set [14]: in vitro. To be noted: human, HepG2 cells. This is another data set of the same source.
Data set [15] is described as follows: Protection index, ratio of TD50 for neurotoxicity in po dosed Sprague-Dawley rat to ED50 for anticonvulsant activity in po dosed Sprague-Dawley rat assessed as subcutaneous dosed pentetrazol-induced seizures. As to conditions: in vivo. It counts as toxicity, organism-based.
For data set [16], the system named is Rattus norvegicus. Put plainly: Anticonvulsant activity in Sprague-Dawley rat assessed as protection against maximal electroshock-induced seizures at 30 mg/kg, po after 4 hrs. It counts as functional, organism-based. A digest of the protocol:
as §1

Data set [17] has as its system Rattus norvegicus. The data set is described as follows: Anticonvulsant activity in po dosed Sprague-Dawley rat assessed as protection against subcutaneous dosed pentetrazol-induced seizures after 0.5 hrs. It is filed as functional. The procedure, abridged:
(§5)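 Sprague-Dawley rats received graded oral doses suspended or dissolved in 0.5% methylcellulose. Challenge was maximal electroshock or subcutaneous pentetrazol at the stated time after dosing.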

Data set [18] deals with Mus musculus. The data set is described as follows: Anticonvulsant activity in ip dosed albino Carworth Farms No.1 mouse assessed as protection against subcutaneous dosed pentetrazol-induced seizures after 0.25 hrs. It is filed as functional. To be noted: Carworth Farms No.1, 0.25 h. The procedure, abridged: as §3
Data set [19] deals with Rattus norvegicus. Put plainly: Neurotoxicity in Sprague-Dawley rat at 30 mg/kg, po after 0.25 hrs. It is filed as toxicity, organism-based. To be noted: in vivo. A digest of the protocol: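 Sprague-Dawley rats were given 30 mg/kg orally in 0.5% methylcellulose. Neurotoxicity was checked at 0.25, 0.5, 1.0, 2.0 and 4 h after dosing. Results are given as number of rats showing neurotoxicity/number tested.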

Data set [20] relates to Rattus norvegicus. Put plainly: Anticonvulsant activity in po dosed Sprague-Dawley rat assessed as protection against maximal electroshock-induced seizures after 0.5 hrs. It counts as functional. A digest of the protocol: as §5
The test system of the next data set is HepG2. Put plainly: Cytotoxicity against human HepG2 cells assessed as change in cell morphology after 48 hrs by inverted microscopic analysis. It counts as cell-based. As to conditions: hepg2, 48 h. The procedure, abridged:
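HepG2 cells in EMEM with 10% FBS and antibiotics were seeded at 5 × 10⁴ cells/cm². After 24 h the medium was replaced with fresh medium with or without compound. After 48 h, cells were imaged under interference modulation contrast at 37 °C, 5% CO₂.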

Data set [21] can be described thus: Protection index, ratio of TD50 for neurotoxicity in ip dosed albino Carworth Farms No.1 mouse to ED50 for anticonvulsant activity in ip dosed albino Carworth Farms No.1 mouse assessed as protection against 6-Hz electroshock-induced seizures. It counts as toxicity, organism-based. To be noted: in vivo, read-out: Ratio TD50/ED50. The procedure, abridged:
as §4

The test system of data set [22] is Mus musculus. Put plainly: Anticonvulsant activity in ip dosed albino Carworth Farms No.1 mouse assessed as protection against 6-Hz electroshock-induced seizures after 0.25 hrs. It is filed as functional. As to conditions: Carworth Farms No.1, ip. The procedure, abridged:
as §3

Data set [23] deals with Rattus norvegicus. The data set is described as follows: Anticonvulsant activity in po dosed Sprague-Dawley rat assessed as protection against subcutaneous dosed pentetrazol-induced seizures after 1 hr. It is filed as functional. The procedure, abridged:
as §5

Data set [24] concerns Rattus norvegicus. The data set is described as follows: Anticonvulsant activity in po dosed Sprague-Dawley rat assessed as protection against maximal electroshock-induced seizures after 1 hr. It is filed as functional. A digest of the protocol: as §5
Data set [25] is described as follows: Neurotoxicity in po dosed Sprague-Dawley rat after 1 hr by rotarod test. To be noted: in vivo. It is filed as toxicity, organism-based.

The TD50 is the 50% point of the dose-response relation for the toxic effect studied. Read a low TD50 as harm at a small dose. The ED50 is the midpoint of the dose-response relation. As to `CC(O)CNC(=O)/C=C/c1ccccc1` (racemic), the figures for the viability at 24 h, 50 µM (in [1]; in the data set “in vitro [12]”) were 92.6% and 98%, respectively. Also, the selectivity ratio in data set [2] is 2.9; in data set [5], greater than 11; in data set [9], 1.8; in data set [15], greater than 10.8. In addition, the outcome in the data set with Rattus norvegicus [3], in the data set with Mus musculus [11] and with Rattus norvegicus [16] was inactive. In addition, the TD50 at 0.5 h in data set [4] was greater than 500 mg/kg. The outcome in the data set on Mus musculus [6], in the data set with Mus musculus [10] and in the data set on Mus musculus [13] was Active. Moreover, the ED50 amounted to 47.1 mg/kg in the data set with Mus musculus [7], 46.2 mg/kg with Rattus norvegicus [17], 77.1 mg/kg in the data set on Mus musculus [18] and 22.8 mg/kg in the data set on Rattus norvegicus [20]. For the same molecule, the viability at 24 h, 10 µM in [8] is 97.3%; in the data set “in vitro [14]”, 99%. Further, the Activity entry in the data set on Rattus norvegicus [19] and with HepG2 was “Non-toxic” throughout.
`CCC(O)CNC(=O)/C=C/c1ccccc1` (racemic): the results for the viability at 24 h, 50 µM (in data set [1]; in the data set “in vitro [12]”) were 89.4% and 92%, respectively. Also, the outcome in the data set on Rattus norvegicus [3], with Mus musculus [6], in the data set with Mus musculus [11] and in the data set on Rattus norvegicus [16] was inactive. Further, the TD50 at 0.5 h in data set [4] was greater than 500 mg/kg. Moreover, the selectivity ratio in [5] was greater than 12.1. In addition, the figures for the viability at 24 h, 10 µM (in [8]; in the data set “in vitro [14]”) were 94.5% and 98%, respectively. Moreover, the outcome in the data set on Mus musculus [10] was Active. The 50% effective dose (ED50) is greater than 250 mg/kg in the data set with Rattus norvegicus [17] and 41.5 mg/kg in the data set with Rattus norvegicus [20]. Also, the Activity result with Rattus norvegicus [19] and in the data set on HepG2 was “Non-toxic” each time.
As to `CC(C)C(CO)NC(=O)/C=C/c1ccccc1` (racemic), the viability at 24 h, 50 µM turned out to be 89.1% in data set [1] and 93% in “in vitro [12]”. In addition, the outcome in the data set with Rattus norvegicus [3], in the data set with Mus musculus [6], in the data set with Mus musculus [11] and in the data set on Rattus norvegicus [16] was inactive. Besides, the selectivity ratio in [21] was 1.8. The figures for the viability at 24 h, 10 µM (in [8]; in “in vitro [14]”) were 95.2% and 98%, respectively. Also, the result with Mus musculus [10] and with Mus musculus [13] was Active. In addition, the median effective dose (ED50) with Mus musculus [22] worked out at 106 mg/kg. The Activity result in the data set on Rattus norvegicus [19] and with HepG2 was “Non-toxic” throughout.
As to `O=C(/C=C/c1ccccc1)N1CCC(O)CC1`, the outcome in the data set on Rattus norvegicus [3] and with Rattus norvegicus [16] was inactive. For the same molecule, the Activity result in the data set with Rattus norvegicus [19] is on record as “Non-toxic”.
In the case of `CC(CO)NC(=O)/C=C/c1ccccc1` (racemic), the viability at 24 h, 50 µM in data set [1] was determined as 95%; in “in vitro [12]” it was 96%. In addition, the selectivity ratio in data set [2] is 2.6; in [5], greater than 8.1; in [21], 3.7; in data set [9], 2. Moreover, the ED50 is greater than 250 mg/kg in the data set on Rattus norvegicus [23]; 86.6 mg/kg in the data set with Mus musculus [7]; 60.9 mg/kg in the data set with Mus musculus [22]; 110 mg/kg in the data set on Mus musculus [18]; 31 mg/kg in the data set on Rattus norvegicus [24]. The outcome with Rattus norvegicus [3], with Mus musculus [6], with Mus musculus [11] and in the data set with Rattus norvegicus [16] was inactive. The results for the viability at 24 h, 10 µM (in [8]; in the data set “in vitro [14]”) were 97.1% and 98%, respectively. Moreover, the Activity entry in the data set on Rattus norvegicus [19] and with HepG2 was “Non-toxic” each time. The molecule also came in with a TD50 at 1 h in data set [25] greater than 250 mg/kg.
